Test results: ChEMBL document CHEMBL1123007, “New antiarrhythmic agents. N-aryl-8-pyrrolizidinealkanamides” (J Med Chem, 1985)
The source made the active and inactive calls. No cut-off for these calls is given here.

Assays:
[1] = Potency of the drug was evaluated by comparison with Lidocain; potency = ED50 of Lidocaine /ED50 of compound.; type: functional
[2] = Ratio of LD50 to ED50 evaluated for its antiarrhythmic potency; type: functional, Heart
[3] = system: Mus musculus; experiment: Antiarrhythmic activity evaluated in mouse after subcutaneous administration; type: functional; settings: Heart, sc
Outline: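 Male DDY mice (18-22 g), groups of 10, dosed s.c. at 0.1 mL/10 g body weight, three to four doses per compound. ED50 (dose protecting 50% from fibrillation) by Litchfield-Wilcoxon, with 95% confidence limits.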

[4] = Acute toxicity was determined in mice; type: organism-based; settings: mouse, in vivo
[5] = Potency of the drug was evaluated by comparison with Lidocain; potency = ED50 of Lidocaine /ED50 of compound; type: functional
[6] = system: Mus musculus; experiment: Antiarrhythmic activity evaluated in mouse after subcutaneous administration; No effect; type: functional, organism-based; settings: Heart

Compound	Potency [1]	Ratio [2]	also measured
Cc1cc(C)cc(NC(=O)CC23CCCN2CCC3)c1	0.69	6.83	
O=C(CC12CCCN1CCC2)Nc1c(Cl)cccc1Cl			ED20 [3]: 100 mg/kg
Cc1ccc(C)c(NC(=O)CC23CCCN2CCC3)c1	0.5	5.56	
Cc1ccc(NC(=O)CC23CCCN2CCC3)cc1C	0.47	7.36	
CCN(CC)CC(=O)Nc1c(C)cccc1C [LIDOCAINE]	1		ED50 [3]: 29 mg/kg
Cc1ccc(NC(=O)CC23CCCN2CCC3)cc1			ED20 [3]: 100 mg/kg
O=C(CC12CCCN1CCC2)Nc1ccccc1Br	0.76	7.54	
COc1ccc(NC(=O)CC23CCCN2CCC3)cc1	0.6	4.8	
COc1ccc(OC)c(NC(=O)CC23CCCN2CCC3)c1	0.44	2.26	
Cc1cccc(C)c1NC(=O)CC12CCCN1CCC2	1.51		
Cc1ccccc1NC(=O)CC12CCCN1CCC2			ED40 [3]: 100 mg/kg
Cc1cc(C)c(NC(=O)CC23CCCN2CCC3)c(C)c1	1.22	9.09	
Nc1ccc(NC(=O)CC23CCCN2CCC3)cc1			LD50 [4]: 12 mg/kg
COc1cccc(NC(=O)CC23CCCN2CCC3)c1			ED40 [3]: 100 mg/kg
Nc1ccccc1NC(=O)CC12CCCN1CCC2		6.33	ED50 [3]: 100 mg/kg; Potency [5]: 0.9
Cc1cccc(NC(=O)CC23CCCN2CCC3)c1C	0.56	7.33	
Cc1cccc(C)c1NC(=O)C12CCCN1CCC2			ED20 [3]: 100 mg/kg; LD50 [4]: 603 mg/kg
O=C(CC12CCCN1CCC2)Nc1ccccc1Cl			ED20 [3]: 100 mg/kg
COc1ccccc1NC(=O)CC12CCCN1CCC2			ED40 [3]: 100 mg/kg
CCc1cccc(CC)c1NC(=O)CC12CCCN1CCC2	1.41	9.93	
O=C(CC12CCCN1CCC2)Nc1ccccc1			ED50 [6]: inactive
